This is a sample that favours compounds with a hit; in the whole collection about 3.1% have one here.
Apaf-1 inh: inhibitors of human Apaf-1 apoptosome, primary screen, biochemical, DEVD-Rh110 fluorescence, uHTS. Apoptotic protease-activating factor 1 (Homo sapiens), O14727. reconstituted apoptosome caspase-3 activity. inhibition, % at 20 µM. 330,000 tested, 0.71% active. AID 489030, 2010; active means inhibition of at least 40% at 20 µM;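 further: plate controls were DMSO wells for no effect and DEVD-CHO caspase inhibitor wells for full effect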
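Assay system: Apoptosome proteins | Medium: pH 7.5 Hepes buffer with CHAPS, BSA, DTT | Also added: Cytochrome c and DEVD-Rh110 substrate | Times: 30 min plus 50 min, RT | Detection: Rhodamine 110 fluorescence at Ex 480/Em 540 nm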
UBC13 inh: UBC13 polyubiquitin chain formation inhibitors, primary screen, biochemical, TR-FRET, uHTS; Ubiquitin-conjugating enzyme E2 N (Homo sapiens), P61088; inhibition, % at 20 µM; 330,000 tested, 0.47% active; in the data active means inhibition above about 45%, passing the limit was not always enough; inconclusive means no clear call, values can overlap the other calls
Target sequence (P61088 whole entry, looked up): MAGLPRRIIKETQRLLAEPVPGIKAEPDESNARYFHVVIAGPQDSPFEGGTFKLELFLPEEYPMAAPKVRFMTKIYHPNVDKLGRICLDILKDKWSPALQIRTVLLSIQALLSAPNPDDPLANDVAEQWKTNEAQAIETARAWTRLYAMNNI
MEKK2 mut-MEK5: MEK5 binding signal on mutant MEKK2 PB1, primary screen, biochemical, multiplex bead flow cytometry, Alexa488-MEK5; 290,000 tested, 0.35% active; AID 1530, 2009; percent response, % at 10 µM; Alexa488-MEK5 binding to MEKK2 mutant; in the data active means percent response above about 24%, passing the limit was not always enough
MEKK2 WT-MEK5: modulators of MEK5 binding to wildtype MEKK2, primary screen, biochemical, multiplex bead flow cytometry, Alexa488-MEK5; Mitogen-activated protein kinase kinase kinase 2 (Homo sapiens), Q9Y2U5; Alexa488-MEK5 binding to MEKK2 WT; actives lie on both sides; 290,000 tested, 1.1% active; binding response (% of control), % at 10 µM; in the data active means binding response below about 67% or above about 130%; inconclusive means no clear call, values can overlap the other calls; inactive means in between
PREPL inh: PREPL enzyme inhibitors, primary screen, biochemical, fluorescence polarization; inhibition, % at 5.96 µM; Prolyl endopeptidase-like (Homo sapiens), Q4J6C6; 320,000 tested, 0.68% active; recombinant PREPL, fluorescence polarization activity-based probe; in the data active means inhibition above about 43%;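 further: 0% = enzyme with DMSO and 100% = wells lacking enzyme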
MEKK3 PB1 HTS: modulators of MEKK3-MEK5 PB1 binding, primary screen, biochemical, wildtype MEKK3, multiplex bead flow cytometry, Alexa488-MEK5; 290,000 tested, 1.4% active; binding response (% of control), % at 10 µM; bead-based flow cytometry, Alexa488-MEK5 binding to MEKK3; actives lie on both sides; 0 = blocked by unlabeled MEK5, 100 = vehicle;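 active means binding response more than 3 SD above or below the average of its plate-row segment, actives on both sides; inconclusive means wells at one plate position flagged as instrument error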;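 further: Alexa488 bead fluorescence after subtracting the streptavidin-only scavenger bead signal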
Casp3 counter: CASP3 inhibitor validation, counterassay for project on UBE2N polyubiquitination blockers, biochemical, one dose; 1,400 tested, 4% active; inhibition, % at 20 µM; Recombinant caspase-3, Caspase-Glo 3/7 luminescence, 60 min; AID 488856, 2010; shares compounds with UBC13 inh;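 active means mean inhibition across replicates above about 26%, limit read from the data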;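 further: plate controls were DMSO with caspase-3 for no effect and DMSO wells lacking enzyme for full effect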
Target sequence (P42574 whole entry, looked up): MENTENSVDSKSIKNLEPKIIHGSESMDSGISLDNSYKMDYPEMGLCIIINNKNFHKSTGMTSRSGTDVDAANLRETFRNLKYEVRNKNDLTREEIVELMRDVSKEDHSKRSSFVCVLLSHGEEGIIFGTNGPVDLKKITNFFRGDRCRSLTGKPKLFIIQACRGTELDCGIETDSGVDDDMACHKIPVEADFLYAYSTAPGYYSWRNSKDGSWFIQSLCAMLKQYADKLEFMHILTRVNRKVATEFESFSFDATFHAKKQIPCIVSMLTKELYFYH
UBC13 conf: UBC13 polyubiquitination inhibitors, single-point retest, confirmation, biochemical, TR-FRET, single concentration | shares compounds with UBC13 inh | inhibition, % at 10 µM | 1,400 tested, 68% active; in the data active means inhibition above about 45%; inconclusive means no clear call, values can overlap the other calls
* marks the source's active call; other numbers are inactive results; ? = inconclusive; . = no result shown.

SMILES	Apaf-1 inh	UBC13 inh	MEKK2 mut-MEK5	MEKK2 WT-MEK5	PREPL inh	MEKK3 PB1 HTS	Casp3 counter	UBC13 conf
CSC1=N/C(=C\c2ccccc2Cl)C(=O)N1N(C)C	15	4	2	105	17	101	.	.
CC(C)(C)c1ccc2c(c1)C(=O)c1ccccc1C2=O	17	54*	27	132	17	107	96*	19
O=C(CCCOc1ccccc1)Nc1ccc(S(=O)(=O)N2CCOCC2)cc1	13	-4	6	102	-6	101	.	.
Cn1c(=O)c2sccc2n2c(CCCC(=O)NCc3ccc(F)cc3)nnc12	2	-7	-6	97	13	100	.	.
O=C(NCc1ccccc1Cl)[C@@H]1CCCN1S(=O)(=O)c1ccc(Cl)cc1	11	12	.	.	17	.	.	.
Cc1cccc(CSCCNC(=S)Nc2ccccc2)c1	18	48*	4	108	-4	108	6	10
CCc1ccc(NC(=O)C2CC(=O)N=C(N)S2)cc1 (centres undefined)	-4	8	-1	97	-1	99	.	.
COc1ccccc1NC(=O)Nc1nc(C(C)(C)C)cs1	14	53*	-1	109	-1	118	-2	55*
O=C(NCCCCc1ccccc1)Nc1ccc(F)cc1F	9	5	3	103	7	102	.	.
CCc1cc2c(=O)n(-c3ccccc3)c(=S)[nH]c2s1	-18	48*	3	97	1	96	2	?
O=C(CCc1ccccc1)NNC(=O)c1ccccn1	-1	50*	-20	83	-5	83	2	64*
NC(=S)N=Nc1c(O)[nH]c2ccccc12	-11	63*	-2	91	2	86	2	80*
COc1cccc(NC(=O)c2cccc(C(=O)Nc3cccc(OC)c3)c2)c1	2	2	5	106	9	102	.	.
Cc1ccc(NC(=O)c2ccco2)c(NC(=O)c2ccc(Cl)cc2)c1	9	2	0	97	-12	100	.	.
CSc1cc(C)c(OCC(=O)Nc2c(C)nn(C)c2C)c(C)c1	10	-4	-11	85	2	85	.	.
CCC(C)(C)NC(=O)CN(C(=O)c1snc(C(N)=O)c1N)c1ccc2c(c1)OCCO2	-5	70*	8	102	-8	104	-6	59*
Cc1c(C)n(Cc2ccccc2)c2ncnc(N)c12	5	59*	3	103	-34	109	1	61*
Cc1ccc2[nH]c(=O)c(NC(N)=S)nc2c1	-3	71*	6	108	17	98	-2	85*
CN1CCC(N(C)C(=O)/C=C/c2cn(-c3ccccc3)nc2-c2cccs2)CC1	38	46*	-6	112	-29	59	0	44
Cc1ccc(Cl)cc1N1CCN(C(=O)C(C)n2ncn3cccc3c2=O)CC1 (centres undefined)	14	0	-1	97	21	102	.	.
CCOc1ccc(C(C(=O)NCC2CCCO2)N(C(=O)c2snc(C(N)=O)c2N)c2ccc3c(c2)OCCO3)cc1 (centres undefined)	14	69*	-2	97	-7	99	2	64*
CN1CCN(C2Cc3ccccc3Sc3ccc(Cl)cc32)CC1 (centres undefined)	38	45*	.	.	-13	.	-4	26
CC1=NN(c2ccc(Cl)c(C(=O)O)c2)C(=O)C1	8	12	-1	99	5	98	.	.
CC1(C)CC(=O)C2=C(C1)N(c1ccccc1)C(N)=C(C#N)C2c1ccccc1 (centres undefined)	6	7	3	109	12	117	.	.
CC(=O)Nc1cccc(/C(C)=N/N2C(C)CCCC2C)c1 (centres undefined)	3	-3	1	102	3	103	.	.
SMILES	Apaf-1 inh	UBC13 inh	MEKK2 mut-MEK5	MEKK2 WT-MEK5	PREPL inh	MEKK3 PB1 HTS	Casp3 counter	UBC13 conf
COc1ccc(C(=O)OCCc2sc[n+](CC(=O)c3ccccc3)c2C)cc1	27	3	4	110	26	104	.	.
COc1cccc(NC(=O)CN(C)C(=O)c2cccnc2Nc2cccc(C(F)(F)F)c2)c1	15	47*	.	.	-14	.	-1	34
O=C1c2cccc3cccc(c23)C(=O)N1CCc1ccccc1	14	51*	-12	100	-1	101	3	?
O=C(CCCCCN1C(=O)c2cccc3cccc(c23)C1=O)NC1CCS(=O)(=O)C1 (centres undefined)	-19	83*	4	99	32	102	-2	98*
O=c1c2cc(N3CCOCC3)ccc2[nH]c(=S)n1Cc1ccccc1Cl	9	45*	-2	101	-5	102	-4	?
CCn1c(=O)cc(C(F)(F)F)[nH]c1=S	-10	55*	2	105	-3	101	-1	?
CC(C)(C)OC(=O)[C@H](CCCCN)NC(=O)c1nc[nH]c1C(=O)N[C@@H](CCCCN)C(=O)OC(C)(C)C	13	7	.	.	18	.	.	.
Cc1ccc(NC(=O)CS(=O)CC(=O)NCCCc2ccccc2)cc1Cl (centres undefined)	-8	65*	-2	98	-11	93	3	73*
CCN(CC)CCN(C(=O)c1ccc(Br)s1)c1nc2cc3c(cc2s1)OCO3	-3	0	14	125	2	104	.	.
Cc1ccc(/C=C2\SC(=S)N(CC3CCCO3)C2=O)o1 (centres undefined)	6	-30	-17	61	3	93	.	.
Cc1nc2ccccc2c(=O)n1NC(=O)/C=C/c1ccc(Br)cc1	6	60*	0	103	-28	108	7	53*

Screening results: PubChem, several laboratories
